# How the values were obtained:
# Type in all cases: functional
# Candida tropicalis = test: Antimicrobial activity against Candida tropicalis ATCC 13803 at 5 ug after 18 hrs by agar-well diffusion method; settings: ATCC 13803, 18 h, read-out: IZ
# In short: (§1)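 Yeast suspended in Mueller Hinton broth and diluted to about 10⁶ cfu/mL, then flood-inoculated onto Sabouraud Dextrose Agar and dried. 5-mm wells cut with a sterile cork-borer and filled with test substance. Plates incubated 18 h at 35 °C. Read-out is the zone of inhibition.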
# Candida albicans = test: Antimicrobial activity against Candida albicans ATCC 60193 at 5 ug after 18 hrs by agar-well diffusion method; settings: ATCC 60193, 18 h, read-out: IZ; in short: as §1
# Escherichia coli = test: Antimicrobial activity against Escherichia coli ATCC 25922 at 10 ug after 18 hrs by agar-well diffusion method; settings: ATCC 25922, 18 h, read-out: IZ
# In short: (§2)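 Bacteria suspended in Mueller Hinton broth at about 10⁶ cfu/mL, flood-inoculated onto Mueller Hinton agar and dried. Test substance placed into 5-mm wells bored with a sterile cork-borer. Incubation 18 h at 35 °C, then the inhibition zone around each well measured.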
# [1] = test system: Yersinia pseudotuberculosis; test: Antimicrobial activity against Yersinia pseudotuberculosis ATCC 911 at 10 ug after 18 hrs by agar-well diffusion method; settings: ATCC 911, 18 h, read-out: IZ; in short: as §2
# Pseudomonas aeruginosa = test: Antimicrobial activity against Pseudomonas aeruginosa ATCC 27853 at 10 ug after 18 hrs by agar-well diffusion method; settings: ATCC 27853, 18 h, read-out: IZ
# Enterococcus faecalis = test: Antimicrobial activity against Enterococcus faecalis ATCC 29212 at 10 ug after 18 hrs by agar-well diffusion method; settings: ATCC 29212, 18 h, read-out: IZ
# Staphylococcus aureus = test: Antimicrobial activity against Staphylococcus aureus ATCC 25923 at 10 ug after 18 hrs by agar-well diffusion method; settings: ATCC 25923, 18 h, read-out: IZ
# Bacillus cereus = test: Antimicrobial activity against Bacillus cereus 702 Roma at 10 ug after 18 hrs by agar-well diffusion method; settings: read-out: IZ
SMILES,zone of inhibition at 5 µg/disc (Candida tropicalis) [mm],zone of inhibition at 5 µg/disc (Candida albicans) [mm],zone of inhibition at 10 µg/disc (Escherichia coli) [mm],zone of inhibition at 10 µg/disc [1] [mm],zone of inhibition at 10 µg/disc (Pseudomonas aeruginosa) [mm],zone of inhibition at 10 µg/disc (Enterococcus faecalis) [mm],zone of inhibition at 10 µg/disc (Staphylococcus aureus) [mm],zone of inhibition at 10 µg/disc (Bacillus cereus) [mm]
OC(Cn1cncn1)(Cn1cncn1)c1ccc(F)cc1F [FLUCONAZOLE],25,25,–,–,–,–,–,–
CC1(C)S[C@@H]2[C@H](NC(=O)[C@H](N)c3ccccc3)C(=O)N2[C@H]1C(=O)O [AMPICILLIN],–,–,10,18,18,10,35,15
